High-throughput results: PubChem, several laboratories
H69AR inhibit – proliferation blockers of H69AR lung cancer cells, primary screen, cell-based, human, 86K library. H69AR lung tumor viability, ATP luminescence, 72 h; active compounds read low. viability, % at 10 µM. hit rate 6% among 85,000;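 active means viability at or below 40%; inactive means viability above 40%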;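 further: multidrug resistant small cell line overexpressing MRP-1 efflux transporter; 100% = mean luminescence of untreated control wells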
E coli WT exp – growth inhibitors of wild-type E. coli, primary screen, strain BW25113, expanded library, OD600 | OD600 absorbance | growth inhibition, % at 100 µM | hit rate 0.15% among 98,000 | AID 710, 2007;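 active means growth inhibition above about 50% at one test dose, limit read from the data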;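 further: growth measured after 20 h incubation at 37 °C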
Fibroblast inh – antiproliferative effect on LL 47 fibroblasts – human, LL 47 cells, CellTiter-Glo luminescence, primary screen; LL 47 human lung fibroblast viability, ATP luminescence; active compounds read low; viability, % at 10 µM; hit rate 1.1% among 85,000;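 active means viability at or below 50% in the single dose screen; inactive means viability above 50%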;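 further: compound exposure lasted 72 h before the ATP readout; 100% = median luminescence of untreated cell-only wells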
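Benchmarks: Cell-only wells, no compound | Test system: LL 47 human lung fibroblasts, passage 12 or lower | Input: 1,150 cells/well | Measured by: CellTiter-Glo luminescence measuring cellular ATP | Medium: IMEM, 15% FBS supplement | Schedule: Overnight attachment after seeding, then 72 h compound exposure at 37 °C | Doses: Compound addition at 0.1% DMSO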
Ecoli tolC – growth inhibitors of E. coli tolC mutant, primary screen, strain BW25113 ΔtolC::kan, 384-well. OD615. growth inhibition, % at 10 µM (by protocol). hit rate 2.2% among 65,000;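 active means growth inhibition at or above a cutoff equal to the mean over every tested compound plus 3 SD, cut at about 60% in these data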;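 further: growth measured after 20 h incubation at 37 °C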
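Doses: one dose of 10 µM final / Material: E. coli BW25113 ΔtolC::kan, tolC deletion mutant strain / Buffer or medium: LB with kanamycin 50 µg/mL / Evaluation: percent growth inhibition / Detection: optical density read at 615 nm / Incubation: 37 °C, 20 h exposure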
Jurkat viability – cytotoxicity toward Jurkat T cells, primary screen, cytotoxicity control, cell-based, Jurkat E6.1, 60K MLSMR library; Jurkat E6.1 viability, ATP luminescence, 48 h; inhibition, % at 4 µM; hit rate 1.2% among 56,000; AID 463, 2006;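 active means inhibition above the mean inhibition of all tested compounds plus 3 SD, cut at about 28% in these data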
HUVEC inhibit – inhibitors of HUVEC proliferation, primary screen, cell-based, 384-well; viability, % at 10 µM (by protocol); CellTiter-Glo luminescence, 72 h; active compounds read low; hit rate 1.1% among 86,000; AID 648, 2007;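 active means viability at or below 30%; inactive means viability above 30%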;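 further: 100% = median luminescence of DMSO-only cell control wells on each plate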
Active calls of the source: *; nt = no result shown. The list is not random: actives were taken first. Their share in the collection is about 6.4%.

SMILES | H69AR inhibit | E coli WT exp | Fibroblast inh | Ecoli tolC | Jurkat viability | HUVEC inhibit
C=CCNc1nc(N2CCCC2)nc2ccccc12 | 61 | 17 | 90 | 33 | -1 | 91
O=C(Nc1ccc(Cl)c(C(F)(F)F)c1)NC1CC2CCCC(C1)N2C1CC1 (stereo not drawn) | 34* | nt | 92 | nt | nt | 12*
Cc1ccc(Nc2nc(CSc3nnnn3C)cs2)cc1 | 102 | 14 | 101 | 16 | -2 | 110
O=S1(=O)CCN(Cc2ccc(Cl)c(Cl)c2)CC1 | nt | 3 | nt | nt | nt | nt
O=C(CC1SCCNC1=O)Nc1cc(Cl)cc(Cl)c1 (stereo not drawn) | 88 | -2 | 47* | 13 | -4 | 88
Cc1onc(-c2c(F)cccc2Cl)c1C(=O)NC1CCSC1=O (stereo not drawn) | 86 | 1 | 99 | nt | nt | 90
COc1cc2c(=O)n(Cc3ccccc3)c(=O)n(CC(=O)NCCc3ccccc3)c2cc1OC | 33* | -3 | 65 | nt | nt | 76
O=C(NC1CCCCC1)C(c1ccc(O)cc1)N(CC1CCCO1)C(=O)C1COc2ccccc2O1 (stereo not drawn) | 71 | -5 | 94 | nt | nt | 84
Cc1ccccc1-c1nnc(SCc2ccccc2F)o1 | 105 | -9 | nt | 64* | -5 | 106
Cc1ccccc1NS(=O)(=O)c1ccc(N2CCCC2=O)cc1 | 26* | 4 | 49* | nt | nt | 63
COc1ccccc1CCC(=O)Nc1nc2ccccc2[nH]1 | 21* | -2 | 91 | 7 | 6 | 90
CCc1cc(-c2n[nH]c(C)c2-c2nc3ccccc3n2C)c(O)c(CN2CCN(C)CC2)c1O | 16* | 4 | nt | -5 | -2 | 79
Cc1sc(NC(=O)c2ccco2)c(CN2CCN(c3ccc(F)cc3)CC2)c1C | nt | -3 | nt | nt | nt | nt
Cc1ccc(/C=N/n2nnnc2N)cc1[N+](=O)[O-] | nt | 5 | nt | nt | nt | nt
CCc1nc(N2CCN(Cc3ccc4c(c3)OCO4)CC2)c2oc3ccccc3c2n1 | nt | -24 | nt | nt | nt | nt
COC(=O)/C(=C\Nc1ccc(Cl)cc1Cl)NC(=O)c1ccccc1 | 70 | -7 | 85 | nt | nt | 51
Cc1cc(NC(=O)CSc2nc3ccccc3c(=O)n2-c2ccccc2)no1 | nt | -1 | nt | nt | nt | nt
Cc1cccc(OCC(=O)Nc2ccc3c(c2)OCO3)c1C | 91 | 1 | 91 | 5 | 7 | 98
COc1cc2nc(NCCN3CCOCC3)n3nc(-c4ccccc4)nc3c2cc1OC | 66 | nt | 106 | 5 | 2 | 83
CC(C)(C)c1ccc(CN(Cc2ccco2)Cc2nnnn2C2CCCC2)cc1 | 80 | -7 | 88 | nt | nt | 77
Cc1cc(C(F)(F)F)nn1CCCNC(=O)c1cnccn1 | 94 | 4 | 102 | -1 | -3 | 91
Cn1cc(SCC(=O)N2CCCc3ccccc32)c2ccccc21 | 76 | 5 | 100 | nt | nt | 85
O=C(Nc1ccccn1)C(=O)N1CCCCC1 | 89 | nt | 103 | nt | nt | 99
Cc1cc(C)n(C(=O)CCCCCCCCC(=O)n2nc(C)cc2C)n1 | 90 | 2 | 103 | nt | nt | 99
O=C(Cc1cccs1)Nc1nc2c(s1)CCCC2 | 90 | 16 | 80 | 49 | 38* | 74
SMILES | H69AR inhibit | E coli WT exp | Fibroblast inh | Ecoli tolC | Jurkat viability | HUVEC inhibit
CC(NC(=O)c1ccnc(C(C)(C)C)c1)c1ccccc1 (stereo not drawn) | 104 | 3 | 95 | 6 | 11 | 105
O=C(O)CCN1C(=O)/C(=C\c2ccc(-c3nc4ccccc4s3)o2)SC1=S | nt | -12 | nt | nt | nt | nt
Oc1ccc(-c2[nH]ncc2-c2ccc(Cl)cc2)c(O)c1 | 99 | 30 | 88 | 100* | 3 | 56
COc1cccc(OCc2nc3ncc(Br)cc3[nH]2)c1 | 25* | -6 | 47* | -20 | 65* | 48
O=C(Nc1nc(N2C(=O)c3ccccc3C2=O)n(-c2ccccc2)n1)c1ccc(Cl)cc1 | 54 | -5 | 98 | nt | nt | 94
Cc1ccc(-c2cccc(OC(=O)c3ccccc3F)c2)cc1 | nt | -9 | nt | nt | nt | nt
NC(N)=N/N=C/c1ccc(OCc2ccccc2Cl)cc1 | nt | 99* | nt | nt | nt | nt
CC(C)OC(=O)CC(=O)CSc1nc2c(cc1C#N)CCC2 | 24* | 0 | 93 | -24 | -2 | 81
COC(=O)Cn1c2ccc(OC)cc2c2nc3ccccc3nc21 | 61 | 0 | 100 | 4 | 10 | 92
COc1cc(CCN2C(=O)c3cccc4cccc(c34)C2=O)c(S(=O)(=O)NCCCO)cc1OC | nt | -12 | nt | nt | nt | nt
O=[N+]([O-])c1ccc(Sc2nc3ccccc3o2)c([N+](=O)[O-])c1 | 0.2* | 23 | 0.9* | nt | nt | 2.6*
CC(=O)Nc1ccc(NC(=O)CSc2ccc(C)cc2)cc1 | 104 | 5 | 100 | nt | nt | 108
O=C(CN1C(=O)COc2ccccc21)N1CCc2ccccc2C1 | 108 | nt | 3.1* | nt | nt | 84
Cc1ccc(C(C(=O)NC2CCCCC2)N(Cc2ccco2)C(=O)Cn2cnc3ccccc32)cc1 (stereo not drawn) | 77 | nt | 94 | nt | nt | 86
Cc1ccc2[nH]c(=O)c(CN(CCCN3CCOCC3)C(=O)Nc3cccc(Cl)c3)cc2c1 | 20* | nt | 64 | -4 | 4 | 8.5*
COc1ccc(C2=NNC(c3cccs3)=Nc3ccc(OC)cc32)cc1 | 81 | nt | 94 | nt | nt | 102
c1ccc(CCN2CCN(c3ncnc4c3cnn4-c3ccccc3)CC2)cc1 | 34* | -23 | 98 | 66* | 2 | 60
Cc1nc2ncnn2c(N2CCN(c3cccc(C(F)(F)F)c3)CC2)c1C | 33* | 7 | 95 | 42 | 17 | 82
O=C(Nc1nc(-c2ccccc2)cs1)c1ccc(Br)o1 | nt | -14 | nt | 25 | -8 | nt
CCOC(=O)c1[nH]c(CSc2nnc(-c3ccc(OC)cc3)o2)c(C(=O)OCC)c1C | 18* | -13 | 79 | 18 | nt | 80
COCc1cc(C)nc(NCCc2ccccc2)c1C#N | 98 | 8 | 96 | nt | nt | 79
CCCn1c(SCC(=O)N2c3ccccc3CCc3ccccc32)nc2c1c(=O)n(C)c(=O)n2C | nt | -1 | nt | nt | nt | nt
N=c1c2c(n(Cc3ccc(F)cc3)c3c1CCC3)CCC2 | 95 | -1 | 91 | 15 | 24 | 108
CCOc1ccccc1N1CC(O)=C(c2nc3ccccc3s2)C1=N | 110 | -14 | 67 | 51 | 78* | 53
COc1ccccc1NC(=O)Cn1nc(-c2ccc(Cl)cc2)c2ccccc2c1=O | 35* | -10 | 105 | nt | nt | 89
CCCc1nn(C)c2c1C(c1ccncc1)C(C#N)=C(N)O2 (stereo not drawn) | 74 | 17 | 98 | -9 | -7 | 86
CCCCC1CCC(/C(N)=N/O)CC1 (stereo not drawn) | 27* | 22 | nt | 4 | 16 | 85
